Experimental data from paper PMC12082725 (Journal of Enzyme Inhibition and Medicinal Chemistry, 2025).
Where two headings read alike, the source gives them in different places.

Key:
[1] = biological target: SARS-CoV-2 NP-RNA interaction (Severe acute respiratory syndrome coronavirus 2, UniProt P0DTC9); test: biochemical; format: biochemical; conditions: for inhibition rate of the NP-RNA interaction: compound at 50 μM
SARS-CoV-2 NP = SARS-CoV-2 NP (Severe acute respiratory syndrome coronavirus 2, UniProt P0DTC9); test: BLI binding of compounds to full-length NP
How it was run: (§1)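 Target was recombinant E. coli-expressed SARS-CoV-2 NP, either CTD or full-length (1–419). Protein at 0.39 mg/ml was biotinylated for 30 min at RT, then loaded at 100 μg/ml onto streptavidin sensors for 20 min. After a 60 s baseline, increasing test compound concentrations gave 120 s association and 300 s dissociation. Run in PBS/0.01% Tween-20 at 30 °C; double-reference subtracted; KD from a global 1:1 Langmuir fit.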

SARS-CoV-2 NP CTD = SARS-CoV-2 NP CTD (Severe acute respiratory syndrome coronavirus 2, UniProt P0DTC9); test: BLI binding of compounds to NP CTD
How it was run: as §1

SARS-CoV-2 NP NTD = SARS-CoV-2 NP NTD (Severe acute respiratory syndrome coronavirus 2, UniProt P0DTC9); test: BLI binding of compounds to NP NTD; conditions: NP NTD (residues 44 to 174)
[2] = biological target: RNA-induced LLPS of the NP (Severe acute respiratory syndrome coronavirus 2, UniProt P0DTC9); format: biochemical, SARS-CoV-2
NP NTD = conditions: read-out: Kd, NP NTD; via bio-layer interferometry assay; ref [28]; cited from earlier work

For `COc1ccc(CC(C)NCC(O)c2ccc(O)c(NC=O)c2)cc1` (centres unmarked) [formoterol], the “inhibitory effect on NP-RNA interaction (in words)” value (from here on “inhibitory effect”) ([1]; HTRF, 50 μM) was “neither compound affected”.
In the case of `CC(C)[N+]1(C)[C@@H]2CC[C@H]1C[C@@H](OC(=O)C(CO)c1ccccc1)C2` (some centres unmarked) [ipratropium bromide], the “inhibitory effect” value ([1]; HTRF, 50 μM) is reported as “neither compound affected”.
In the case of `COc1ccc2cc([C@H](C)C(=O)O)ccc2c1` [naproxen], the “inhibitory effect” value [1] is reported as “did not inhibit”.
In the case of `O=C(O)c1cc(O)c2c(c1)[C@H]([C@H]1c3cc(C(=O)O)cc(O)c3C(=O)c3c(O[C@@H]4O[C@H](CO)[C@@H](O)[C@H](O)[C@H]4O)cccc31)c1cccc(O[C@@H]3O[C@H](CO)[C@@H](O)[C@H](O)[C@H]3O)c1C2=O` [sennoside A], the IC50 [1] is reported as 3.17 ± 0.39 µM, the “inhibition rate of the NP-RNA interaction” value ([1]; HTRF) is reported as “exceeding 98%” and the Kd (SARS-CoV-2 NP) is reported as 0.962 ± 0.019 µM. For the same compound, the Kd (SARS-CoV-2 NP CTD) was 1.82 ± 0.03 µM, the “binding to NP NTD” value (SARS-CoV-2 NP NTD) was “neither sennoside A nor sennoside B bound” and the “inhibition of RNA-induced LLPS of the NP” value [2] was “relatively weaker activity”.
For `O=C(O)c1cc(O)c2c(c1)[C@@H]([C@H]1c3cc(C(=O)O)cc(O)c3C(=O)c3c(O[C@@H]4O[C@H](CO)[C@@H](O)[C@H](O)[C@H]4O)cccc31)c1cccc(O[C@@H]3O[C@H](CO)[C@@H](O)[C@H](O)[C@H]3O)c1C2=O` [sennoside B], the IC50 [1] was 1.05 ± 0.23 µM, the “inhibition rate of the NP-RNA interaction” value ([1]; HTRF) was “exceeding 98%” and the Kd (SARS-CoV-2 NP) was 0.765 ± 0.012 µM. For the same compound, the Kd (SARS-CoV-2 NP CTD) was 0.529 ± 0.016 µM, the “binding to NP NTD” value (SARS-CoV-2 NP NTD) was “neither sennoside A nor sennoside B bound” and the “inhibition of RNA-induced LLPS of the NP” value [2] was “significantly inhibited”.
In the case of `Cc1ccc(C(=O)Nc2ccc(S(=O)(=O)O)c3cc(S(=O)(=O)O)cc(S(=O)(=O)O)c23)cc1NC(=O)c1cccc(NC(=O)Nc2cccc(C(=O)Nc3cc(C(=O)Nc4ccc(S(=O)(=O)O)c5cc(S(=O)(=O)O)cc(S(=O)(=O)O)c45)ccc3C)c2)c1` [suramin], the Kd (NP NTD) is listed as 2.74 µM.
For `CCOC(=O)c1c(CSc2ccccc2)n(C)c2cc(Br)c(O)c(CN(C)C)c12` [umifenovir], the “inhibitory effect” value ([1]; HTRF, 50 μM) was “no inhibitory effect”.
